Assay results from ChEMBL document CHEMBL1687796, “Synthesis and spectrum of the neoglycoside ACHN-490” (2010).
Values after ≈ are worked out from the molar mass of the structure shown.

Columns and labels:
[1] = tested on: Staphylococcus epidermidis; experiment: Antibacterial activity against aminoglycoside-resistant Staphylococcus epidermidis expressing ANT(4',4'')-2 by broth microdilution method; format: functional
Method in brief: (§1)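 Clinical aminoglycoside-resistant isolates were each carrying a single aminoglycoside-modifying enzyme. […] MICs were determined by CLSI broth microdilution.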

Acinetobacter baumannii [2] = experiment: Antibacterial activity against Acinetobacter baumannii ATCC 19606 by broth microdilution method; format: functional; settings: ATCC 19606 = CIP 70.34 = JCM 6841
Method in brief: (§2)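 MICs were measured by broth microdilution following CLSI guidance. The strains formed a 25-strain screening panel with diverse aminoglycoside resistance mechanisms. The panel included Gram-negative and S. aureus strains carrying key aminoglycoside-modifying enzymes, strains with altered permeability or efflux, and an armA ribosomal methyltransferase strain.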

Escherichia coli [3] = experiment: Antibacterial activity against aminoglycoside-resistant Escherichia coli expressing armA methylase by broth microdilution method; format: functional; method in brief: as §2
Staphylococcus aureus [4] = experiment: microbe, parasite or virus in culture; settings: ATCC 29213
Serratia marcescens [5] = experiment: Antibacterial activity against aminoglycoside-resistant Serratia marcescens expressing AAC(6')-1 by broth microdilution method; format: functional; method in brief: as §1
Klebsiella oxytoca [6] = experiment: Antibacterial activity against aminoglycoside-resistant Klebsiella oxytoca expressing AAC(6')-1 by broth microdilution method; format: functional; method in brief: as §1
Enterobacter sp. = experiment: Antibacterial activity against Enterobacter spp. by broth microdilution method; format: functional
Method in brief: (§3)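 MICs were determined by CLSI broth microdilution against clinical isolate panels that included aminoglycoside-resistant isolates. […] MIC90 was derived per group and not calculated when n was <10. Imipenem, ceftobiprole, ciprofloxacin and tigecycline MICs were also determined for the resistant isolates.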

Pseudomonas aeruginosa [7] = experiment: Antibacterial activity against Pseudomonas aeruginosa expressing AAC(3)-1 by broth microdilution method; format: functional
Acinetobacter = experiment: Antibacterial activity against aminoglycoside-resistant Acinetobacter spp. expressing APH(3')-6 by broth microdilution method; format: functional; method in brief: as §1
Klebsiella oxytoca [8] = experiment: Antibacterial activity against aminoglycoside-resistant Klebsiella oxytoca expressing AAC(3)-2 by broth microdilution method; format: functional; method in brief: as §1
Escherichia coli [9] = experiment: Antibacterial activity against aminoglycoside-resistant Escherichia coli expressing AAC(3)-IVa by broth microdilution method
Pseudomonas aeruginosa [10] = experiment: Antibacterial activity against wild type Pseudomonas aeruginosa expressing efflux pump by broth microdilution method; format: functional
Method in brief: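 MIC was determined by CLSI broth microdilution, read in μg/ml. The strain came from a 25-strain screening panel with diverse aminoglycoside resistance mechanisms. The panel included strains with changes in permeability or efflux, key aminoglycoside-modifying enzymes and an armA methyltransferase strain.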

Staphylococcus aureus [11] = experiment: microbe, parasite or virus in culture
Serratia marcescens [12] = experiment: Antibacterial activity against aminoglycoside-resistant Serratia marcescens expressing ANT(2'')-I by broth microdilution method
Klebsiella pneumoniae [13] = experiment: Antibacterial activity against aminoglycoside-resistant Klebsiella pneumoniae expressing AAC(3)-2 by broth microdilution method; format: functional; method in brief: as §1
Enterobacter cloacae [14] = experiment: Antibacterial activity against aminoglycoside-resistant Enterobacter cloacae expressing AAC(3)-2 by broth microdilution method; format: functional; method in brief: as §1
Pseudomonas aeruginosa [15] = experiment: Antibacterial activity against efflux pump deficient Pseudomonas aeruginosa by broth microdilution method; format: functional
Escherichia coli [16] = experiment: Antibacterial activity against aminoglycoside-resistant Escherichia coli expressing AAC(3)-2 by broth microdilution method; format: functional; method in brief: as §1
Klebsiella pneumoniae [17] = experiment: Antibacterial activity against aminoglycoside-resistant Klebsiella pneumoniae expressing AAC(3)-1 by broth microdilution method; format: functional; method in brief: as §1
Enterobacter cloacae [18] = experiment: Antibacterial activity against aminoglycoside-resistant Enterobacter cloacae expressing AAC(6')-1 by broth microdilution method; format: functional; method in brief: as §1
[19] = tested on: Staphylococcus epidermidis; experiment: Antibacterial activity against aminoglycoside-resistant Staphylococcus epidermidis expressing APH(3')-3 by broth microdilution method; format: functional
Serratia marcescens [20] = experiment: Antibacterial activity against aminoglycoside-resistant Serratia marcescens expressing ANT(2''), AAC(6') by broth microdilution method; format: functional; method in brief: as §2
Serratia sp. = experiment: Antibacterial activity against Serratia spp. by broth microdilution method; format: functional; settings: Serratia sp. (in: enterobacteria); method in brief: as §3
Citrobacter freundii = experiment: Antibacterial activity against aminoglycoside-resistant Citrobacter freundii expressing AAC(6')-1 by broth microdilution method; format: functional; method in brief: as §1
Acinetobacter baumannii [21] = experiment: Antibacterial activity against aminoglycoside-resistant Acinetobacter baumannii expressing […] by broth microdilution method; format: functional; method in brief: as §1
Pseudomonas aeruginosa [22] = experiment: Antibacterial activity against aminoglycoside-resistant Pseudomonas aeruginosa expressing AAC(6')-2 by broth microdilution method; format: functional; method in brief: as §1
Citrobacter = experiment: Antibacterial activity against Citrobacter spp. by broth microdilution method; format: functional; method in brief: as §3
Pluralibacter gergoviae = experiment: Antibacterial activity against aminoglycoside-resistant Enterobacter gergoviae expressing ANT(2'')-I by broth microdilution method
Staphylococcus aureus [23] = experiment: Antibacterial activity against aminoglycoside-resistant Staphylococcus aureus expressing ANT(4',4'')-2 by broth microdilution method; format: functional; method in brief: as §1
Pseudomonas aeruginosa [24] = experiment: Antibacterial activity against Pseudomonas aeruginosa ATCC 27853 by broth microdilution method; format: functional
Escherichia coli [25] = experiment: Antibacterial activity against aminoglycoside-resistant Escherichia coli expressing ANT(2'')-I by broth microdilution method
[26] = tested on: Staphylococcus epidermidis; experiment: Antibacterial activity against aminoglycoside-resistant Staphylococcus epidermidis expressing APH(2'') + AAC(6')-1 by broth microdilution method; format: functional; method in brief: as §1
Escherichia coli [27] = experiment: Antibacterial activity against aminoglycoside-resistant Escherichia coli expressing ANT(6')-1 by broth microdilution method; format: functional; method in brief: as §1
Serratia liquefaciens = experiment: Antibacterial activity against aminoglycoside-resistant Serratia liquefaciens expressing AAC(3)-2 by broth microdilution method; format: functional; method in brief: as §1
Klebsiella pneumoniae [28] = experiment: Antibacterial activity against aminoglycoside-resistant Klebsiella pneumoniae expressing AAC(3)-4 by broth microdilution method; format: functional; method in brief: as §1
Pseudomonas aeruginosa [29] = experiment: Antibacterial activity against Pseudomonas aeruginosa by broth microdilution method; format: functional; method in brief: as §3
Pseudomonas aeruginosa [30] = experiment: Antibacterial activity against aminoglycoside-resistant Pseudomonas aeruginosa expressing ANT(2'')-1 by broth microdilution method; format: functional; method in brief: as §1
Klebsiella aerogenes = experiment: Antibacterial activity against aminoglycoside-resistant Enterobacter aerogenes expressing AAC(3)-2 by broth microdilution method; format: functional; method in brief: as §1
Acinetobacter baumannii [31] = experiment: Antibacterial activity against aminoglycoside-resistant Acinetobacter baumannii expressing ANT(2'')-1 by broth microdilution method; format: functional; method in brief: as §1
Acinetobacter sp. = experiment: Antibacterial activity against Acinetobacter spp. by broth microdilution method; format: functional; method in brief: as §3
Staphylococcus aureus [32] = experiment: Antibacterial activity against aminoglycoside-resistant Staphylococcus aureus expressing APH(2'') + AAC(6')-1 by broth microdilution method; format: functional; method in brief: as §1
Staphylococcus aureus [33] = experiment: microbe, parasite or virus in culture; remark: listed apart in the source
Pseudomonas aeruginosa [34] = experiment: Antibacterial activity against Pseudomonas aeruginosa expressing mexXY operon by broth microdilution method; format: functional; method in brief: as §2
[35] = Antibacterial activity against indole positive Proteae by broth microdilution method; format: functional; method in brief: as §3
Staphylococcus aureus [36] = experiment: Antibacterial activity against aminoglycoside-resistant Staphylococcus aureus expressing APH(2'') + AAC(6') by broth microdilution method; format: functional; method in brief: as §2
Escherichia coli [37] = experiment: Antibacterial activity against Escherichia coli by broth microdilution method; format: functional; method in brief: as §3

Work on `CN[C@@H]1[C@@H](O)[C@@H](O[C@@H]2[C@@H](O)[C@H](O[C@H]3OC(CNCCO)=CC[C@H]3N)[C@@H](N)C[C@H]2NC(=O)[C@@H](O)CCN)OC[C@]1(C)O` [PLAZOMICIN] yielded an MIC [1] of 1 µg/mL (≈ 1.69 µM), an MIC (Acinetobacter baumannii [2]) of 8 µg/mL (≈ 13.5 µM) and an MIC (Escherichia coli [3]) greater than 64 µg/mL. The MIC (Staphylococcus aureus [4]) was 1 µg/mL (≈ 1.69 µM), the MIC (Serratia marcescens [5]) was 1 µg/mL (≈ 1.69 µM) and the MIC (Klebsiella oxytoca [6]) was 1 µg/mL (≈ 1.69 µM). The MIC50 (Enterobacter sp.) was 0.5 µg/mL (≈ 0.844 µM), the MIC90 (Enterobacter sp.) was 1 µg/mL (≈ 1.69 µM) and the MIC (Pseudomonas aeruginosa [7]) was 8 µg/mL (≈ 13.5 µM). For the same compound, the MIC (Acinetobacter) was 1 µg/mL (≈ 1.69 µM), the MIC (Klebsiella oxytoca [8]) was 1 µg/mL (≈ 1.69 µM) and the MIC (Escherichia coli [9]) was 1 µg/mL (≈ 1.69 µM). For the same compound, the MIC (Pseudomonas aeruginosa [10]) was 4 µg/mL (≈ 6.75 µM), the MIC (Staphylococcus aureus [11]) was 0.5 µg/mL (≈ 0.844 µM) and the MIC (Serratia marcescens [12]) was 1 µg/mL (≈ 1.69 µM). The MIC (Klebsiella pneumoniae [13]) was 1 µg/mL (≈ 1.69 µM), the MIC (Enterobacter cloacae [14]) was 1 µg/mL (≈ 1.69 µM) and the MIC (Pseudomonas aeruginosa [15]) was 0.125 µg/mL (≈ 0.211 µM). The MIC (Escherichia coli [16]) was 1 µg/mL (≈ 1.69 µM), the MIC (Klebsiella pneumoniae [17]) was 1 µg/mL (≈ 1.69 µM) and the MIC (Enterobacter cloacae [18]) was 1 µg/mL (≈ 1.69 µM). The MIC [19] was 1 µg/mL (≈ 1.69 µM), the MIC (Serratia marcescens [20]) was 2 µg/mL (≈ 3.37 µM) and the MIC50 (Serratia sp.) was 1 µg/mL (≈ 1.69 µM). It also gave an MIC (Citrobacter freundii) of 1 µg/mL (≈ 1.69 µM), an MIC (Acinetobacter baumannii [21]) of 4 µg/mL (≈ 6.75 µM) and an MIC (Pseudomonas aeruginosa [22]) of 6 µg/mL (≈ 10.1 µM). It also gave an MIC50 (Citrobacter) of 0.5 µg/mL (≈ 0.844 µM), an MIC (Pluralibacter gergoviae) of 1 µg/mL (≈ 1.69 µM) and an MIC (Staphylococcus aureus [23]) of 1 µg/mL (≈ 1.69 µM). It also gave an MIC (Pseudomonas aeruginosa [24]) of 2 µg/mL (≈ 3.37 µM), an MIC (Escherichia coli [25]) of 1 µg/mL (≈ 1.69 µM) and an MIC [26] of 1 µg/mL. For the same compound, the MIC (Escherichia coli [27]) was 0.25 µg/mL (≈ 0.422 µM), the MIC (Serratia liquefaciens) was 1 µg/mL (≈ 1.69 µM) and the MIC (Klebsiella pneumoniae [28]) was 1 µg/mL (≈ 1.69 µM). The MIC50 (Pseudomonas aeruginosa [29]) was 8 µg/mL (≈ 13.5 µM), the MIC90 (Pseudomonas aeruginosa [29]) was 64 µg/mL (≈ 108 µM) and the MIC (Pseudomonas aeruginosa [30]) was 3 µg/mL (≈ 5.06 µM). It also gave an MIC (Klebsiella aerogenes) of 1 µg/mL (≈ 1.69 µM), an MIC (Acinetobacter baumannii [31]) of 2 µg/mL (≈ 3.37 µM) and an MIC50 (Acinetobacter sp.) of 16 µg/mL (≈ 27 µM). For the same compound, the MIC90 (Acinetobacter sp.) was 32 µg/mL (≈ 54 µM), the MIC (Staphylococcus aureus [32]) was 1 µg/mL and the MIC (Staphylococcus aureus [33]) was 1 µg/mL (≈ 1.69 µM). For the same compound, the MIC (Pseudomonas aeruginosa [34]) was 8 µg/mL (≈ 13.5 µM), the MIC50 [35] was 8 µg/mL (≈ 13.5 µM) and the MIC (Staphylococcus aureus [36]) was 4 µg/mL. The MIC50 (Escherichia coli [37]) was 1 µg/mL (≈ 1.69 µM) and the MIC90 (Escherichia coli [37]) was 2 µg/mL (≈ 3.37 µM).
